Results reported in paper PMC10791108 (Journal of Enzyme Inhibition and Medicinal Chemistry, 2024).
Where two headings read alike, the source gives them in different places.

Tests used:
[1] = system: A549; assay: MTT drug sensitivity assay; format: cell-based; conditions: Homo sapiens, A549, 72 h, read-out: In vitro growth inhibitory activity (IC50 ± SD) A549
Outline: (§1)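 ATCC lines were grown at 37 °C, 5% CO2 with 10% FBS and 2 mM L-glutamine (A549, MCF-7: RPMI-1640; HCT-116, U-2 OS: McCoy's 5A; U-87 MG: MEM; HEK293: DMEM). Test compound 0–50 µM for 72 h, then MTT 0.4 mg/ml in PBS, 3 h, 37 °C. Formazan dissolved in DMSO, absorbance 540 nm. IC50 relative to 1% v/v DMSO-treated cells; three independent runs.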

[2] = system: HCT-116; assay: MTT drug sensitivity assay; format: cell-based; conditions: Homo sapiens, HCT-116, 72 h, read-out: In vitro growth inhibitory activity (IC50 ± SD) HCT-116
Outline: as §1

[3] = system: MCF-7; assay: MTT drug sensitivity assay; format: cell-based; conditions: Homo sapiens, MCF7, 72 h, read-out: In vitro growth inhibitory activity (IC50 ± SD) MCF-7
Outline: as §1

[4] = system: U-2 OS; assay: MTT drug sensitivity assay; format: cell-based; conditions: Homo sapiens, U2OS, 72 h, read-out: In vitro growth inhibitory activity (IC50 ± SD) U-2 OS
Outline: as §1

[5] = system: U-87 MG; assay: MTT drug sensitivity assay; format: cell-based; conditions: Homo sapiens, 72 h, read-out: In vitro growth inhibitory activity (IC50 ± SD) U-87 MG
Outline: as §1

[6] = system: HEK293; assay: MTT drug sensitivity assay; format: cell-based; conditions: Homo sapiens, HEK293, 72 h, read-out: In vitro growth inhibitory activity (IC50 ± SD) HEK293
Outline: as §1

[7] = system: all investigated cell lines, including HEK293; assay: MTT drug sensitivity assay, statement over all cell lines; format: cell-based; conditions: Homo sapiens, HEK293, 72 h, read-out: IC50 for all investigated cell lines
Outline: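 Cells were exposed to test compound at 0–50 µM for 72 h. Lines: A549 and MCF-7 (RPMI-1640), HCT-116 and U-2 OS (McCoy's 5A), U-87 MG (MEM), HEK293 (DMEM); all with 10% FBS, 37 °C, 5% CO2. MTT (0.4 mg/ml in PBS) for 3 h at 37 °C; formazan dissolved in DMSO; A540. ETP and m-AMSA as references; independent triplicate.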

[8] = molecular target: T1, Topo IIα (Homo sapiens, UniProt P11388); assay: pBR322 DNA relaxation assay; format: biochemical; conditions: for Inhibition of Topo IIα-mediated pBR322 relaxation: gel
T1 sequence (P11388 whole entry): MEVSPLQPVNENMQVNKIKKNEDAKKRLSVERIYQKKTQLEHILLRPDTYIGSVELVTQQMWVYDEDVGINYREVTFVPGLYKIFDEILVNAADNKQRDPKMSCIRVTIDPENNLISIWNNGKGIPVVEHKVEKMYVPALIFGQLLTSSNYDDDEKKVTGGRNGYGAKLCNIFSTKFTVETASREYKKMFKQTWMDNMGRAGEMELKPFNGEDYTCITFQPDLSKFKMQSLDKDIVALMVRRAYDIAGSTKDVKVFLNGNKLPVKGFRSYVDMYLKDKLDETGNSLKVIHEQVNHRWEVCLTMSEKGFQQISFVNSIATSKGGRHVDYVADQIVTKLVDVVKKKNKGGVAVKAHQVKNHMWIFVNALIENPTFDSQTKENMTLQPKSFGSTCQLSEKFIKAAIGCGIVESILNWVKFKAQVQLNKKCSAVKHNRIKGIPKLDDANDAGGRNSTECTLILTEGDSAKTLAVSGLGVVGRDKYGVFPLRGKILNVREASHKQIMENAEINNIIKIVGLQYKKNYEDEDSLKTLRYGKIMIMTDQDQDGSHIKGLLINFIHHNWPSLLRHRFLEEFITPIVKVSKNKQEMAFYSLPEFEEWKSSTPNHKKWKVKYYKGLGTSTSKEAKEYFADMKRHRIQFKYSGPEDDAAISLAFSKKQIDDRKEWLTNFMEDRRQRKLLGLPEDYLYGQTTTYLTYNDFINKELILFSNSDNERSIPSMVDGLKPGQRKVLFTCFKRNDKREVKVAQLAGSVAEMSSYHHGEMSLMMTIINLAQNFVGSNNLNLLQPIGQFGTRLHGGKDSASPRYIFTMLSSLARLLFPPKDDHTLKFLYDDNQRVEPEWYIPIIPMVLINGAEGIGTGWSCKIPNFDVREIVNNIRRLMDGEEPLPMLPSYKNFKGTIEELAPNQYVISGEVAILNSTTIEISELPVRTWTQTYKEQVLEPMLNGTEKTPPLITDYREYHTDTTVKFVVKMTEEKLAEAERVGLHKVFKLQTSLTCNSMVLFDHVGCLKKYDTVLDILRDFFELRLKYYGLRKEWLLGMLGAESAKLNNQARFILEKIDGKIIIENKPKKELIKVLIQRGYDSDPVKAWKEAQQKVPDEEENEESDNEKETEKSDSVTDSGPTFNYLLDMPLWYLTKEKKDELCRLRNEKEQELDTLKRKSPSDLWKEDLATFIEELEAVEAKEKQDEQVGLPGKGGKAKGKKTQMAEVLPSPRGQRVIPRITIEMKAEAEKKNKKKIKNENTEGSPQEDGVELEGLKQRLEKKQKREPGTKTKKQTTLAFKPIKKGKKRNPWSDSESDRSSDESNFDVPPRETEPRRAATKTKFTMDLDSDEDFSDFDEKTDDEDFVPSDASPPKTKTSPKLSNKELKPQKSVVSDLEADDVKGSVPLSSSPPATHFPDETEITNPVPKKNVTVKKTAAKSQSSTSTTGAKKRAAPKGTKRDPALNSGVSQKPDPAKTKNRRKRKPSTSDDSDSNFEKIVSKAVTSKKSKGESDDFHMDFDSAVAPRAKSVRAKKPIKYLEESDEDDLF

[9] = molecular target: T2, human Topo IIβ (Homo sapiens, UniProt Q02880); assay: pBR322 DNA relaxation assay; format: biochemical; conditions: gel
T2 sequence (Q02880 whole entry): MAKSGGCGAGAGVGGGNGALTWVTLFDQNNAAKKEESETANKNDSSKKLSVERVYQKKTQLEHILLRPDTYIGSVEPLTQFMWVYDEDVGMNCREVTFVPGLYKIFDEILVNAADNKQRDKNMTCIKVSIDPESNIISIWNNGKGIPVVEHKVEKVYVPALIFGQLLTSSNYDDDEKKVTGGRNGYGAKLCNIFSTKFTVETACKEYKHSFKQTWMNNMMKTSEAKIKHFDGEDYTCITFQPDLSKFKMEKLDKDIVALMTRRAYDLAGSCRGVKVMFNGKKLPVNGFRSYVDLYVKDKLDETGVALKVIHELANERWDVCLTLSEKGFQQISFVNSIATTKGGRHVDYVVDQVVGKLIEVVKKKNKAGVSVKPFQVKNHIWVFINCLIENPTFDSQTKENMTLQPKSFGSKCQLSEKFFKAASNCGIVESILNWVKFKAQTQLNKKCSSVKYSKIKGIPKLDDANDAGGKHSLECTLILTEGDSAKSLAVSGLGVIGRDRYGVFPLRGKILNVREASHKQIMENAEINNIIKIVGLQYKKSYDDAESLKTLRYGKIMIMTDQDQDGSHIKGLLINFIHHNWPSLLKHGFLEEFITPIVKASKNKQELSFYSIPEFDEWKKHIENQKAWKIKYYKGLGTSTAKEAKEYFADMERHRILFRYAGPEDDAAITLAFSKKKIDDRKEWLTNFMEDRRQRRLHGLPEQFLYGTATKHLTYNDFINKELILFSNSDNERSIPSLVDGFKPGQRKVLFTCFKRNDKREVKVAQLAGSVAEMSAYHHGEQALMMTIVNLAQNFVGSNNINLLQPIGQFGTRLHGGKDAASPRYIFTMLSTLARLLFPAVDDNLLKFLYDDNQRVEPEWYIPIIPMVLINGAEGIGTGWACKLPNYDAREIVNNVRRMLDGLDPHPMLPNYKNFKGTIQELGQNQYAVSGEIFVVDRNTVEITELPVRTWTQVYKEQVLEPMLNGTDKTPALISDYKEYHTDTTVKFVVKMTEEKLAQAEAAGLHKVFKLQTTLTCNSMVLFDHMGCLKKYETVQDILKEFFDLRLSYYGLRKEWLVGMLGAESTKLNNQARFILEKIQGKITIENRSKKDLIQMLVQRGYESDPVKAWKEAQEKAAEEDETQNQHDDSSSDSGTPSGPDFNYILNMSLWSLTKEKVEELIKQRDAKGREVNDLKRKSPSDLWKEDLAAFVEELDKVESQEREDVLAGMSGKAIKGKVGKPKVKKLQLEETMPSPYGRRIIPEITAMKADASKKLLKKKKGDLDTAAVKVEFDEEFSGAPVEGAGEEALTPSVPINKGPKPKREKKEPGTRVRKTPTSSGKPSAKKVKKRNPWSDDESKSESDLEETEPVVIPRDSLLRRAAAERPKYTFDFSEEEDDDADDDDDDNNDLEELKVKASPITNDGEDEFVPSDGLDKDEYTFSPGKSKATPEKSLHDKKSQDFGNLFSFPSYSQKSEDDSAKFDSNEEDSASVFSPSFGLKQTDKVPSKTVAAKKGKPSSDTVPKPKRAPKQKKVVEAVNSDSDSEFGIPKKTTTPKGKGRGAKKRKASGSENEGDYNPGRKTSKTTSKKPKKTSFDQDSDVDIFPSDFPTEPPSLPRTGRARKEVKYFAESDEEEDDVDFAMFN
Outline: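 Supercoiled pBR322 (250 ng) with test compound in reaction buffer. Started by adding diluted human Topo IIβ, incubated 30 min at 37 °C, quenched with loading buffer. Topoisomers separated on 1% agarose in 1× TBE (20 V, 18 h) and visualised by ethidium bromide staining. ETP and ICRF-187 were included as references.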

[10] = molecular target: T1, Topo IIα; assay: kDNA decatenation assay; format: biochemical; conditions: gel
Outline: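 Commercial kit protocol: 250 ng kDNA with test compound in reaction buffer; started by adding diluted human Topo IIα; 30 min at 37 °C; stopped with loading buffer. Products resolved on 1% agarose in 1xTBE, 20 V for 18 h, EtBr-stained, destained in water, imaged. Catenated versus decatenated kDNA judged by migration.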

[11] = molecular target: T2, human Topo IIβ; assay: kDNA decatenation assay; format: biochemical; conditions: gel
Outline: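 Decatenation: 250 ng kDNA was mixed with test compound in reaction buffer. The reaction was started with diluted human Topo IIβ and run for 30 min at 37 °C, then stopped with loading buffer. Products were resolved on a 1% agarose gel in 1× TBE at 20 V for 18 h and stained with ethidium bromide. ETP and ICRF-187 were references.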

[12] = molecular target: T1, Topo IIα; assay: DNA cleavage assay; format: biochemical; conditions: for Stabilisation of Topo IIα/DNA cleavage complex (linear pBR322 plasmid): gel, ETP 100 µM
Outline: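 Reaction mix as for the human Topo IIα relaxation assay (plasmid DNA, test compound, reaction buffer), but with fivefold more enzyme. Reaction started by adding human Topo IIα, then 10 min at 37 °C. Products separated by agarose gel electrophoresis in 1× TBE containing EtBr (1 µg/ml), and linear plasmid scored on the gel.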

[13] = system: A549; assay: Clonogenic assay; format: cell-based, human; conditions: 24 h treatment, eight days culture, vs DMSO
Outline: (§2)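 A549 or HCT-116 cells were seeded at 400 cells/well and exposed to a range of test compound concentrations for 24 h. After washing, cells were grown for eight days, then fixed in methanol and stained with 0.5% crystal violet. Colonies were counted and viability calculated relative to control. Mean ± SD of three independent experiments.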

[14] = system: HCT-116; assay: Clonogenic assay; format: cell-based, human; conditions: 24 h treatment, eight days culture, vs DMSO
Outline: as §2

[15] = system: A549; assay: Annexin V-FITC/7-AAD apoptosis assay; format: cell-based, human; conditions: Annexin V/7-AAD
[16] = system: HCT-116; assay: Annexin V-FITC/7-AAD apoptosis assay; format: cell-based, human; conditions: for Necrosis activation HCT-116: statistically significant, **p < 0.001
[17] = system: A549; assay: Caspase-3/7 activation; format: cell-based, human; conditions: 24 h, equitoxic concentrations
[18] = system: HCT-116; assay: TUNEL DNA fragmentation analysis; format: cell-based, human; conditions: 24 and 48 h; more pronounced than on A549
[19] = system: HCT-116; assay: Cell cycle analysis; format: cell-based, human; conditions: equitoxic concentrations, 24 and 48 h
[20] = system: A549; assay: BrdU incorporation assay; format: cell-based, human; conditions: equitoxic (IC50) concentration, 24 or 48 h
[21] = system: HCT-116; assay: BrdU incorporation assay; format: cell-based, human; conditions: equitoxic (IC50) concentration, 24 or 48 h
[22] = system: MCF-7; assay: Cell cycle analysis; format: cell-based, human; conditions: 48 h exposure, equitoxic concentration, p < 0.00001
[23] = system: A549; conditions: reference, 50 µM added 15 min before end of incubation
[24] = system: HCT-116; conditions: reference, 50 µM added 15 min before end of incubation
[25] = system: A549; conditions: read-out: IC50 cytotoxic activity A549; 72 h ref 51; cited from earlier work
[26] = system: MCF-7; conditions: read-out: IC50 cytotoxic activity MCF-7; 72 h ref 51; cited from earlier work
[27] = concentration series up to highest concentration tested

c1coc(-c2ccc3c(c2)[nH]c2cc(-c4ccco4)ccc23)c1 [Compound 27a, 2,7-Di(2-furyl)-9H-carbazole]
IC50 [1]: 260 ± 120 nM
IC50 [2]: 220 ± 40 nM
IC50 [3]: 790 ± 210 nM
IC50 [4]: 370 ± 50 nM
IC50 [5]: 450 ± 150 nM
IC50 [6]: 190 ± 70 nM
IC50 [7]: < 1000 nM
Inhibition of Topo IIα-mediated pBR322 relaxation ([8]; highest tested concentrations): moderately affected
Inhibition of Topo IIβ-mediated pBR322 relaxation ([9]; highest tested concentrations): moderately affected
Inhibition of Topo IIα-mediated kDNA decatenation [10, 27]: either completely inhibited decatenation only at the highest concentration tested, or partially inhibited the decatenation of higher-order catenates
Inhibition of Topo IIβ-mediated kDNA decatenation ([11]; 100 µM): completely inhibited decatenation
Stabilisation of Topo IIα/DNA cleavage complex (linear pBR322 plasmid) [12]: do not stabilise the covalent cleavage complex
Colony-forming ability A549 [13]: reduced the colony number
Colony-forming ability HCT-116 [14]: reduced the colony number
Increase in fraction of apoptotic cells compared to control A549 [15]: eightfold increase
Increase in fraction of apoptotic cells compared to control HCT-116 ([16]; Annexin V/7-AAD): eightfold increase
Necrosis activation HCT-116 [16]: slightly activated necrosis
Caspase-3/7 activation, increase compared to control A549 [17]: 3.4 fold
TUNEL-positive cells HCT-116 [18]: most massive effect

c1coc(-c2ccc3[nH]c4ccc(-c5ccco5)cc4c3c2)c1 [Compound 36a, 3,6-Di(2-furyl)-9H-carbazole]
IC50 [1]: 930 ± 150 nM
IC50 [2]: 480 ± 60 nM
IC50 [3]: 1390 ± 290 nM
IC50 [4]: 990 ± 180 nM
IC50 [5]: 2190 ± 300 nM
IC50 [6]: 1650 ± 130 nM
Isoform selectivity of relaxation inhibition (Topo IIα vs Topo IIβ) ([8]; from relaxation gels with both isoforms): selectively inhibits the relaxation activity of Topo IIα
Inhibition of Topo IIα-mediated pBR322 relaxation ([8]; 20–100 µM): fully inhibited DNA relaxation
Inhibition of Topo IIβ-mediated pBR322 relaxation ([9]; 20–100 µM): did not impact Topo IIβ activity
Inhibition of Topo IIα-mediated kDNA decatenation ([10]; 4–100 µM): effective and concentration-dependent inhibition
Inhibition of Topo IIβ-mediated kDNA decatenation ([11]; highest concentration tested): partially inhibiting decatenation only at the highest concentration tested
Effect on ETP-induced DNA cleavage (linear plasmid) ([12]; co-treatment with ETP, Topo IIα): reduced the level of linear plasmid
Stabilisation of Topo IIα/DNA cleavage complex (linear pBR322 plasmid) [12]: do not stabilise the covalent cleavage complex
Colony-forming ability A549 [13]: reduced the colony number
Colony-forming ability HCT-116 [14]: reduced the colony number
Cell cycle effect HCT-116 (G0/G1 phase) [19]: time-dependent increase in the number of cells in the G0/G1 phase
Caspase-3/7 activation, increase compared to control A549 [17]: 5.7 fold

c1csc(-c2ccc3[nH]c4ccc(-c5cccs5)cc4c3c2)c1 [Compound 36b, 3,6-Di(2-thienyl)-9H-carbazole]
IC50 [1]: 600 ± 100 nM
IC50 [2]: 270 ± 110 nM
IC50 [3]: 830 ± 210 nM
IC50 [4]: 710 ± 60 nM
IC50 [5]: 1400 ± 240 nM
IC50 [6]: 320 ± 110 nM
Inhibition of Topo IIα-mediated pBR322 relaxation ([8]; highest tested concentrations): moderately affected
Inhibition of Topo IIβ-mediated pBR322 relaxation ([9]; highest tested concentrations): moderately affected
Inhibition of Topo IIα-mediated kDNA decatenation [10, 27]: either completely inhibited decatenation only at the highest concentration tested, or partially inhibited the decatenation of higher-order catenates
Stabilisation of Topo IIα/DNA cleavage complex (linear pBR322 plasmid) [12]: do not stabilise the covalent cleavage complex
Colony-forming ability A549 [13]: lower inhibitory activity
Decrease in BrdU-positive cells A549 [20]: approximately 4 fold
Decrease in BrdU-positive cells HCT-116 [21]: ~3.5 fold
Cells in G0/G1 phase MCF-7 [22]: 59.85 ± 2.15%
Necrosis activation HCT-116 [16]: slightly activated necrosis
Caspase-3/7 activation, increase compared to control A549 [17]: 2.5 fold

COc1cc([C@@H]2c3cc4c(cc3[C@@H](O[C@@H]3O[C@@H]5CO[C@@H](C)O[C@H]5[C@H](O)[C@H]3O)[C@H]3COC(=O)[C@H]23)OCO4)cc(OC)c1O [Etoposide, etoposide, reference compound]
IC50 [1]: 540 ± 210 nM
IC50 [2]: 390 ± 10 nM
IC50 [3]: 830 ± 150 nM
IC50 [4]: 610 ± 40 nM
IC50 [5]: 11900 ± 1310 nM

N#CC(C#N)=NNc1ccc(OC(F)(F)F)cc1 [FCCP, carbonyl cyanide 4-(trifluoromethoxy)phenylhydrazone]
Increase in JC-1 monomers vs control A549 [23]: 11 fold
Increase in JC-1 monomers vs control HCT-116 [24]: 6.3 fold

C[C@@H](CN1CC(=O)NC(=O)C1)N1CC(=O)NC(=O)C1 [ICRF-187, reference compound]
Inhibition of Topo IIα-mediated pBR322 relaxation ([8]; reference at 100 µM): completely inhibited relaxation activity
Inhibition of Topo IIβ-mediated pBR322 relaxation ([9]; reference at 100 µM): relatively lower inhibitory effects
Inhibition of Topo IIβ-mediated kDNA decatenation ([11]; 100 µM): more significant effect than ETP

O=C1NC(=S)NC(=O)C1C(=O)Nc1ccccc1 [merbarone]
IC50 [25]: 40000 ± 2700 nM
IC50 [26]: 83900 ± 3000 nM
